In brackets after ≈: the same amount, converted by molar mass. One block for each compound: values may come before it. Activity calls are given as the source filed them. The rule behind the calls is not given here.
Columns and labels:
Trichoderma koningii [1] = assay: Antifungal activity against Trichoderma koningii assessed as radial growth at 7% after 72 hrs by poison food technique of Flack relative to control; assay type: functional
Summary of the method: (§1)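 Acetone stock added to molten sterilized PDA to final 0.5–7%, plated in 90 mm dishes with compound-free plates as control. Each plate was inoculated with a 9 mm disc from a 4-day-old culture, incubated at 25 ± 1 °C, and colony diameter measured at 24 h intervals. % inhibition = (control − treatment)/control × 100; three replicates averaged.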

Trichoderma hamatum [2] = assay: Antifungal activity against Trichoderma hamatum assessed as radial growth at 5% after 24 hrs by poison food technique of Flack relative to control; assay type: functional; summary of the method: as §1
Trichoderma hamatum [3] = assay: Antifungal activity against Trichoderma hamatum assessed as radial growth at 7% after 72 hrs by poison food technique of Flack relative to control; assay type: functional; summary of the method: as §1
Trichoderma hamatum [4] = assay: Antifungal activity against Trichoderma hamatum assessed as radial growth at 3% after 72 hrs by poison food technique of Flack relative to control; assay type: functional
Aspergillus niger [5] = assay: Antifungal activity against Aspergillus niger assessed as radial growth at 1% after 24 hrs by poison food technique of Flack relative to control; assay type: functional
Trichoderma koningii [6] = assay: Antifungal activity against Trichoderma koningii assessed as radial growth at 1% after 24 hrs by poison food technique of Flack relative to control; assay type: functional; summary of the method: as §1
Aspergillus niger [7] = assay: Antifungal activity against Aspergillus niger assessed as radial growth at 3% after 24 hrs by poison food technique of Flack relative to control; assay type: functional
Trichoderma hamatum [8] = assay: Antifungal activity against Trichoderma hamatum assessed as radial growth at 3% after 48 hrs by poison food technique of Flack relative to control; assay type: functional
Trichoderma hamatum [9] = assay: Antifungal activity against Trichoderma hamatum assessed as radial growth at 1% after 24 hrs by poison food technique of Flack relative to control; assay type: functional
Trichoderma koningii [10] = assay: Antifungal activity against Trichoderma koningii assessed as radial growth at 5% after 48 hrs by poison food technique of Flack relative to control; assay type: functional; summary of the method: as §1
Trichoderma hamatum [11] = assay: Antifungal activity against Trichoderma hamatum assessed as radial growth at 1% after 48 hrs by poison food technique of Flack relative to control; assay type: functional
Aspergillus niger [12] = assay: Antifungal activity against Aspergillus niger assessed as radial growth at 0.5% after 48 hrs by poison food technique of Flack relative to control; assay type: functional
Aspergillus niger [13] = assay: Antifungal activity against Aspergillus niger assessed as radial growth at 3% after 48 hrs by poison food technique of Flack relative to control; assay type: functional
Trichoderma hamatum [14] = assay: Antifungal activity against Trichoderma hamatum assessed as radial growth at 7% after 24 hrs by poison food technique of Flack; assay type: functional, organism-based
Summary of the method: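 Poisoned-food method: acetone stock mixed into molten sterilized potato dextrose agar to final 0.5, 1, 3, 5 or 7%, poured into 90 mm plates. Plates were inoculated with a 9 mm mycelial disc from a 4-day-old pure culture and incubated at 25 ± 1 °C. Colony diameter (mm) was read every 24 h; mean of three replicates.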

Trichoderma koningii [15] = assay: Antifungal activity against Trichoderma koningii assessed as radial growth at 0.5% after 48 hrs by poison food technique of Flack relative to control; assay type: functional; summary of the method: as §1
Aspergillus niger [16] = assay: Antifungal activity against Aspergillus niger assessed as radial growth at 5% after 24 hrs by poison food technique of Flack relative to control; assay type: functional
Trichoderma koningii [17] = assay: Antifungal activity against Trichoderma koningii assessed as radial growth at 3% after 72 hrs by poison food technique of Flack relative to control; assay type: functional; summary of the method: as §1
Trichoderma koningii [18] = assay: Antifungal activity against Trichoderma koningii assessed as radial growth at 7% after 24 hrs by poison food technique of Flack relative to control; assay type: functional; summary of the method: as §1
Aspergillus niger [19] = assay: Antifungal activity against Aspergillus niger assessed as radial growth at 7% after 48 hrs by poison food technique of Flack relative to control; assay type: functional
Aspergillus niger [20] = assay: Antifungal activity against Aspergillus niger assessed as radial growth at 7% after 24 hrs by poison food technique of Flack relative to control; assay type: functional
Trichoderma koningii [21] = assay: Antifungal activity against Trichoderma koningii assessed as radial growth at 5% after 72 hrs by poison food technique of Flack relative to control; assay type: functional; summary of the method: as §1
Trichoderma koningii [22] = assay: Antifungal activity against Trichoderma koningii assessed as radial growth at 0.5% after 24 hrs by poison food technique of Flack relative to control; assay type: functional; summary of the method: as §1
Trichoderma koningii [23] = assay: Antifungal activity against Trichoderma koningii assessed as radial growth at 5% after 24 hrs by poison food technique of Flack relative to control; assay type: functional; summary of the method: as §1
Aspergillus niger [24] = assay: Antifungal activity against Aspergillus niger assessed as radial growth at 0.5% after 24 hrs by poison food technique of Flack relative to control; assay type: functional
Aspergillus niger [25] = assay: Antifungal activity against Aspergillus niger assessed as radial growth at 7% after 72 hrs by poison food technique of Flack relative to control; assay type: functional
Trichoderma hamatum [26] = assay: Antifungal activity against Trichoderma hamatum; assay type: functional
Trichoderma hamatum [27] = assay: Antifungal activity against Trichoderma hamatum assessed as radial growth at 1% after 72 hrs by poison food technique of Flack relative to control; assay type: functional
Aspergillus niger [28] = assay: Antifungal activity against Aspergillus niger assessed as radial growth at 5% after 72 hrs by poison food technique of Flack relative to control; assay type: functional
Trichoderma koningii [29] = assay: Antifungal activity against Trichoderma koningii assessed as radial growth at 3% after 48 hrs by poison food technique of Flack relative to control; assay type: functional; summary of the method: as §1
Trichoderma koningii [30] = assay: Antifungal activity against Trichoderma koningii assessed as radial growth at 1% after 48 hrs by poison food technique of Flack relative to control; assay type: functional; summary of the method: as §1
Trichoderma koningii [31] = assay: Antifungal activity against Trichoderma koningii assessed as radial growth at 1% after 72 hrs by poison food technique of Flack relative to control; assay type: functional; summary of the method: as §1
Trichoderma hamatum [32] = assay: Antifungal activity against Trichoderma hamatum assessed as radial growth at 0.5% after 72 hrs by poison food technique of Flack relative to control; assay type: functional
Aspergillus niger [33] = assay: Antifungal activity against Aspergillus niger assessed as radial growth at 5% after 48 hrs by poison food technique of Flack relative to control; assay type: functional
Aspergillus niger [34] = assay: Antifungal activity against Aspergillus niger assessed as radial growth at 1% after 48 hrs by poison food technique of Flack relative to control; assay type: functional
Trichoderma hamatum [35] = assay: Antifungal activity against Trichoderma hamatum assessed as radial growth at 0.5% after 48 hrs by poison food technique of Flack relative to control; assay type: functional
Trichoderma koningii [36] = assay: Antifungal activity against Trichoderma koningii assessed as radial growth at 3% after 24 hrs by poison food technique of Flack relative to control; assay type: functional; summary of the method: as §1
Aspergillus niger [37] = assay: Antifungal activity against Aspergillus niger assessed as radial growth at 1% after 72 hrs by poison food technique of Flack relative to control; assay type: functional
Trichoderma koningii [38] = assay: Antifungal activity against Trichoderma koningii assessed as radial growth at 0.5% after 72 hrs by poison food technique of Flack relative to control; assay type: functional; summary of the method: as §1
Trichoderma hamatum [39] = assay: Antifungal activity against Trichoderma hamatum assessed as radial growth at 7% after 24 hrs by poison food technique of Flack relative to control; assay type: functional; summary of the method: as §1
Aspergillus niger [40] = assay: Antifungal activity against Aspergillus niger assessed as radial growth at 0.5% after 72 hrs by poison food technique of Flack relative to control; assay type: functional
Aspergillus niger [41] = assay: Antifungal activity against Aspergillus niger; assay type: functional
Trichoderma hamatum [42] = assay: Antifungal activity against Trichoderma hamatum assessed as radial growth at 5% after 72 hrs by poison food technique of Flack relative to control; assay type: functional; summary of the method: as §1
Trichoderma hamatum [43] = assay: Antifungal activity against Trichoderma hamatum assessed as radial growth at 3% after 24 hrs by poison food technique of Flack relative to control; assay type: functional
Trichoderma koningii [44] = assay: Antifungal activity against Trichoderma koningii; assay type: functional
Trichoderma hamatum [45] = assay: Antifungal activity against Trichoderma hamatum assessed as radial growth at 0.5% after 24 hrs by poison food technique of Flack relative to control; assay type: functional

- MIC (Trichoderma hamatum [26]): 0.025 µg/mL (≈ 0.0783 µM)
- MIC (Aspergillus niger [41]): 0.35 µg/mL (≈ 1.1 µM)
- MIC (Trichoderma koningii [44]): 0.025 µg/mL (≈ 0.0783 µM)
SMILES: CCOC(=O)C1=C(C)NC(=S)NC1c1ccc(N(C)C)cc1 (stereo not given)
- inhibition (INH) (Trichoderma koningii [1]): 91.1%
- inhibition (INH) (Trichoderma hamatum [2]): 100%
- inhibition (INH) (Trichoderma hamatum [3]): 97.57%
- inhibition (INH) (Trichoderma hamatum [4]): 40.39%
- inhibition (INH) (Aspergillus niger [5]): 13.6%
- inhibition (INH) (Trichoderma koningii [6]): 3.84%
- inhibition (INH) (Aspergillus niger [7]): 30%
- inhibition (INH) (Trichoderma hamatum [8]): 74.44%
- inhibition (INH) (Trichoderma hamatum [9]): 21.42%
- inhibition (INH) (Trichoderma koningii [10]): 86.21%
- inhibition (INH) (Trichoderma hamatum [11]): 12.4%
- inhibition (INH) (Aspergillus niger [12]): 0%
- inhibition (INH) (Aspergillus niger [13]): 40%
- Activity (Trichoderma hamatum [14]): Active
- inhibition (INH) (Trichoderma koningii [15]): 0%
- inhibition (INH) (Aspergillus niger [16]): 100%
- inhibition (INH) (Trichoderma koningii [17]): 15.77%
- inhibition (INH) (Trichoderma koningii [18]): 100%
- inhibition (INH) (Aspergillus niger [19]): 100%
- inhibition (INH) (Aspergillus niger [20]): 100%
- inhibition (INH) (Trichoderma koningii [21]): 88.29%
- inhibition (INH) (Trichoderma koningii [22]): 0%
- inhibition (INH) (Trichoderma koningii [23]): 92.3%
- inhibition (INH) (Aspergillus niger [24]): 0%
- inhibition (INH) (Aspergillus niger [25]): 100%
- inhibition (INH) (Trichoderma hamatum [27]): 13.9%
- inhibition (INH) (Aspergillus niger [28]): 78.39%
- inhibition (INH) (Trichoderma koningii [29]): 18.75%
- inhibition (INH) (Trichoderma koningii [30]): 0%
- inhibition (INH) (Trichoderma koningii [31]): 0%
- inhibition (INH) (Trichoderma hamatum [32]): 8.39%
- inhibition (INH) (Aspergillus niger [33]): 100%
- inhibition (INH) (Aspergillus niger [34]): 0%
- inhibition (INH) (Trichoderma hamatum [35]): 5.25%
- inhibition (INH) (Trichoderma koningii [36]): 41.69%
- inhibition (INH) (Aspergillus niger [37]): 0%
- inhibition (INH) (Trichoderma koningii [38]): 0%
- inhibition (INH) (Trichoderma hamatum [39]): 100%
- inhibition (INH) (Aspergillus niger [40]): 0%
- inhibition (INH) (Trichoderma hamatum [42]): 96.68%
- inhibition (INH) (Trichoderma hamatum [43]): 75%
- inhibition (INH) (Trichoderma hamatum [45]): 8.92%

- MIC (Trichoderma hamatum [26]): 0.025 µg/mL (≈ 0.0905 µM)
- MIC (Aspergillus niger [41]): 0.025 µg/mL (≈ 0.0905 µM)
- MIC (Trichoderma koningii [44]): 0.025 µg/mL (≈ 0.0905 µM)
SMILES: CCOC(=O)C1=C(C)NC(=O)NC1c1ccccc1O (stereo not given)
- inhibition (INH) (Trichoderma koningii [1]): 97.31%
- inhibition (INH) (Trichoderma hamatum [2]): 89.47%
- inhibition (INH) (Trichoderma hamatum [3]): 96.78%
- inhibition (INH) (Trichoderma hamatum [4]): 59.1%
- inhibition (INH) (Aspergillus niger [5]): 0%
- inhibition (INH) (Trichoderma koningii [6]): 0%
- inhibition (INH) (Aspergillus niger [7]): 37.6%
- inhibition (INH) (Trichoderma hamatum [8]): 68.75%
- inhibition (INH) (Trichoderma hamatum [9]): 21.05%
- inhibition (INH) (Trichoderma koningii [10]): 70.83%
- inhibition (INH) (Trichoderma hamatum [11]): 22.44%
- inhibition (INH) (Aspergillus niger [12]): 34.75%
- inhibition (INH) (Aspergillus niger [13]): 64.58%
- Activity (Trichoderma hamatum [14]): Active
- inhibition (INH) (Trichoderma koningii [15]): 0%
- inhibition (INH) (Aspergillus niger [16]): 40%
- inhibition (INH) (Trichoderma koningii [17]): 25.16%
- inhibition (INH) (Trichoderma koningii [18]): 100%
- inhibition (INH) (Aspergillus niger [19]): 100%
- inhibition (INH) (Aspergillus niger [20]): 100%
- inhibition (INH) (Trichoderma koningii [21]): 55.7%
- inhibition (INH) (Trichoderma koningii [22]): 0%
- inhibition (INH) (Trichoderma koningii [23]): 79.71%
- inhibition (INH) (Aspergillus niger [24]): 0%
- inhibition (INH) (Aspergillus niger [25]): 92.85%
- inhibition (INH) (Trichoderma hamatum [27]): 15.84%
- inhibition (INH) (Aspergillus niger [28]): 66.07%
- inhibition (INH) (Trichoderma koningii [29]): 38.81%
- inhibition (INH) (Trichoderma koningii [30]): 5.2%
- inhibition (INH) (Trichoderma koningii [31]): 0.67%
- inhibition (INH) (Trichoderma hamatum [32]): 0%
- inhibition (INH) (Aspergillus niger [33]): 65.66%
- inhibition (INH) (Aspergillus niger [34]): 17.75%
- inhibition (INH) (Trichoderma hamatum [35]): 0%
- inhibition (INH) (Trichoderma koningii [36]): 50.72%
- inhibition (INH) (Aspergillus niger [37]): 16.07%
- inhibition (INH) (Trichoderma koningii [38]): 0%
- inhibition (INH) (Trichoderma hamatum [39]): 100%
- inhibition (INH) (Aspergillus niger [40]): 33.35%
- inhibition (INH) (Trichoderma hamatum [42]): 95.07%
- inhibition (INH) (Trichoderma hamatum [43]): 63.84%
- inhibition (INH) (Trichoderma hamatum [45]): 0%

— ChEMBL document CHEMBL1152173, “Synthesis and in vitro evaluation of the antifungal activities of dihydropyrimidinones” (2008)
